Experimental data reported in ChEMBL document CHEMBL1165950, “Design and synthesis of new potent anticancer pyrazoles with high FLT3 kinase inhibitory selectivity” (Bioorg Med Chem, 2010).

How the values were obtained:
Type in all cases: functional
HCT-116 = test: Cytotoxicity against human HCT116 cells assessed as cell growth at 100 nM after 48 hrs by sulforhodamine B assay; conditions: HCT-116, 48 h, read-out: Activity
SF-295 [1] = test: Cytotoxicity against human SF295 cells assessed as cell growth at 100 nM after 48 hrs by sulforhodamine B assay; conditions: SF-295, 48 h, read-out: Activity
SK-MEL-28 [2] = test: Cytotoxicity against human SK-MEL-28 cells assessed as cell growth at 100 nM after 48 hrs by sulforhodamine B assay; conditions: SK-MEL-28, 48 h, read-out: Activity
MCF7 [3] = test: Cytotoxicity against human MCF7 cells assessed as cell growth at 0.001 uM after 48 hrs by sulforhodamine B assay; conditions: MCF7, 48 h, read-out: Activity
RXF 393 [4] = test: Cytotoxicity against human RXF393 cells assessed as cell growth at 100 nM after 48 hrs by sulforhodamine B assay; conditions: RXF 393, 48 h, read-out: Activity
MCF7 [5] = test: Cytotoxicity against human MCF7 cells assessed as cell growth at 100 nM after 48 hrs by sulforhodamine B assay; conditions: MCF7, 48 h, read-out: Activity
SR [6] = test: Cytotoxicity against human SR cells assessed as cell growth at 1 uM after 48 hrs by sulforhodamine B assay; conditions: read-out: Activity
NCI-H226 [7] = test: Cytotoxicity against human NCI-H226 cells assessed as cell growth at 1 uM after 48 hrs by sulforhodamine B assay; conditions: NCI-H226, 48 h, read-out: Activity
SR [8] = test: Cytotoxicity against human SR cells assessed as cell growth at 0.001 uM after 48 hrs by sulforhodamine B assay; conditions: read-out: Activity
HCC 2998 [9] = test: Cytotoxicity against human HCC2998 cells assessed as cell growth at 1 uM after 48 hrs by sulforhodamine B assay; conditions: HCC 2998, 48 h, read-out: Activity
SK-MEL-28 [10] = test: Cytotoxicity against human SK-MEL-28 cells assessed as cell growth at 1 uM after 48 hrs by sulforhodamine B assay; conditions: SK-MEL-28, 48 h, read-out: Activity
SK-MEL-5 = test: Cytotoxicity against human SK-MEL-5 cells assessed as cell growth at 1 uM after 48 hrs by sulforhodamine B assay; conditions: SK-MEL-5, 48 h, read-out: Activity
NCI-H226 [11] = test: Cytotoxicity against human NCI-H226 cells assessed as cell growth at 0.01 uM after 48 hrs by sulforhodamine B assay; conditions: NCI-H226, 48 h, read-out: Activity
MDA-MB-435 = test: Cytotoxicity against human MDA-MB-435 cells assessed as cell growth at 0.01 uM after 48 hrs by sulforhodamine B assay; conditions: MDA-MB-435, 48 h, read-out: Activity
SR [12] = test: Growth inhibition of human SR cells after 48 hrs by sulforhodamine B assay
In short: (§1)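 NCI 60-cell screen, five-dose mode. Cells grown in RPMI 1640 with 5% FBS and 2 mM L-glutamine and plated at 5000-40,000 cells/well according to doubling time. After 24 h preincubation, a Tz plate was TCA-fixed. Five concentrations (10-fold or 1/2 log dilutions) were applied for 48 h at 37 °C. SRB staining read at 515 nm. IC50 taken from [(Ti-Tz)/(C-Tz)]×100 = 50.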

NCI-H226 [13] = test: Growth inhibition of human NCI-H226 cells after 48 hrs by sulforhodamine B assay; conditions: NCI-H226, 48 h; for CC50: read-out: LC50 (the source's name); in short: as §1
HCC 2998 [14] = test: Growth inhibition of human HCC2998 cells after 48 hrs by sulforhodamine B assay; conditions: HCC 2998, 48 h; for CC50: read-out: LC50 (the source's name); in short: as §1
SK-MEL-28 [15] = test: Growth inhibition of human SK-MEL-28 cells after 48 hrs by sulforhodamine B assay; conditions: SK-MEL-28, 48 h; for CC50: read-out: LC50 (the source's name); in short: as §1
DU-145 = test: Cytotoxicity against human DU145 cells assessed as cell growth at 0.01 uM after 48 hrs by sulforhodamine B assay; conditions: DU-145, 48 h, read-out: Activity
SR [16] = test: Cytotoxicity against human SR cells assessed as cell growth at 100 nM after 48 hrs by sulforhodamine B assay; conditions: read-out: Activity
MCF7 [17] = test: Growth inhibition of human MCF7 cells after 48 hrs by sulforhodamine B assay; conditions: MCF7, 48 h; in short: as §1
CCRF-CEM = test: Cytotoxicity against human CCRF-CEM cells assessed as cell growth at 10 uM; conditions: read-out: Activity
In short: (§2)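 Single-dose NCI-60 screen at 10 µM. Cells were grown in RPMI 1640 with 5% FBS and 2 mM L-glutamine, then treated for 48 h at 37 °C. Protein was measured by SRB staining with absorbance at 515 nm. Percentage growth was recorded, and inhibition percentage was calculated as 100 minus growth percentage.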

[18] = Cytotoxicity against human […] cells assessed as cell growth at 10 uM; conditions: read-out: Activity
In short: (§3)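 NCI-60 screen: cells grown in RPMI 1640 with 5% FBS and 2 mM L-glutamine, plated at 5000–40,000 cells/well according to doubling time, and preincubated 24 h at 37 °C, 5% CO2. The single 10 µM dose (DMSO stock) was added, then incubated 48 h. Cells were TCA-fixed and stained with 0.4% SRB, read at 515 nm, and growth % calculated against time-zero and control plates.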

CAKI-1 = test: Cytotoxicity against human Caki1 cells assessed as cell growth at 1 uM after 48 hrs by sulforhodamine B assay; conditions: CAKI-1, 48 h, read-out: Activity
HOP-92 = test: Cytotoxicity against human HOP92 cells assessed as cell growth at 10 uM; conditions: read-out: Activity; in short: as §2
KM12 = test: Cytotoxicity against human KM12 cells assessed as cell growth at 10 uM; conditions: read-out: Activity; in short: as §3
[19] = Cytotoxicity against human […] cells assessed as cell growth at 10 uM after 48 hrs by sulforhodamine B assay; conditions: read-out: Activity
NCI-H226 [20] = test: Cytotoxicity against human NCI-H226 cells assessed as cell growth at 10 uM after 48 hrs by sulforhodamine B assay; conditions: NCI-H226, 48 h, read-out: Activity
HCC 2998 [21] = test: Cytotoxicity against human HCC2998 cells assessed as cell growth at 10 uM after 48 hrs by sulforhodamine B assay; conditions: HCC 2998, 48 h, read-out: Activity
SF-295 [22] = test: Cytotoxicity against human SF295 cells assessed as cell growth at 10 uM after 48 hrs by sulforhodamine B assay; conditions: SF-295, 48 h, read-out: Activity
786-0 = test: Cytotoxicity against human 786-0 cells assessed as cell growth at 10 uM after 48 hrs by sulforhodamine B assay; conditions: 786-0, 48 h, read-out: Activity
RXF 393 [23] = test: Cytotoxicity against human RXF393 cells assessed as cell growth at 10 uM after 48 hrs by sulforhodamine B assay; conditions: RXF 393, 48 h, read-out: Activity
UO-31 = test: Cytotoxicity against human UO31 cells assessed as cell growth at 10 uM after 48 hrs by sulforhodamine B assay; conditions: UO-31, 48 h, read-out: Activity
PC-3 = test: Cytotoxicity against human PC3 cells assessed as cell growth at 10 uM after 48 hrs by sulforhodamine B assay; conditions: PC-3, 48 h, read-out: Activity
MCF7 [24] = test: Cytotoxicity against human MCF7 cells assessed as cell growth at 10 uM after 48 hrs by sulforhodamine B assay; conditions: MCF7, 48 h, read-out: Activity

Compound `Cc1cc(O)cc(-c2nn(CC#N)cc2-c2ccnc(-c3ccc(N(C)C)cc3)c2)c1` has a growth at 0.1 µM (HCT-116) of 87%, a growth at 0.1 µM (SF-295 [1]) of 78% and a growth at 0.1 µM (SK-MEL-28 [2]) of 96%. For the same compound, the growth at 0.001 µM (MCF7 [3]) was 97%, the growth at 0.1 µM (RXF 393 [4]) was 120% and the growth at 0.1 µM (MCF7 [5]) was 50%. The growth at 1 µM (SR [6]) was 17%, the growth at 1 µM (NCI-H226 [7]) was 19% and the growth at 0.001 µM (SR [8]) was 93%. It also gave a growth at 1 µM (HCC 2998 [9]) of 13%, a growth at 1 µM (SK-MEL-28 [10]) of 32% and a growth at 1 µM (SK-MEL-5) of -26%. For the same compound, the growth at 0.01 µM (NCI-H226 [11]) was 94%, the growth at 0.01 µM (MDA-MB-435) was 91% and the GI50 (SR [12]) was 2.64 µM. The LC50 (concentration killing 50% of cells) (SR [12]) was over 100 µM, the TGI (SR [12]) was over 100 µM and the GI50 (NCI-H226 [13]) was 4.18 µM. It also gave a TGI (NCI-H226 [13]) of 21.8 µM, a CC50 (NCI-H226 [13]) of over 100 µM and a GI50 (HCC 2998 [14]) of 3.19 µM. The TGI (HCC 2998 [14]) was 13.2 µM, the CC50 (HCC 2998 [14]) was 37.2 µM and the GI50 (SK-MEL-28 [15]) was 5.22 µM. For the same compound, the TGI (SK-MEL-28 [15]) was 32.4 µM, the CC50 (SK-MEL-28 [15]) was over 100 µM and the growth at 0.01 µM (DU-145) was 97%. The growth at 0.1 µM (SR [16]) was 74%, the GI50 (MCF7 [17]) was 0.975 µM and the LC50 (MCF7 [17]) was 69.9 µM. It also gave a TGI (MCF7 [17]) of 13.9 µM, a growth at 10 µM (CCRF-CEM) of 40.3% and a growth at 10 µM [18] of 41.6%. For the same compound, the growth at 1 µM (CAKI-1) was 9%, the growth at 10 µM (HOP-92) was 32.4% and the growth at 10 µM (KM12) was 27.3%. It also gave a growth at 10 µM [19] of -28%, a growth at 10 µM (NCI-H226 [20]) of -38% and a growth at 10 µM (HCC 2998 [21]) of -98%. It also gave a growth at 10 µM (SF-295 [22]) of -54%, a growth at 10 µM (786-0) of -49% and a growth at 10 µM (RXF 393 [23]) of -46%. The growth at 10 µM (UO-31) was -19%, the growth at 10 µM (PC-3) was -9% and the growth at 10 µM (MCF7 [24]) was -61%.

`COc1cc(C)cc(-c2c(-c3ccnc(-c4ccc(C(C)=O)cc4)c3)cnn2CC#N)c1` gave a growth at 0.1 µM (HCT-116) of 73%, a growth at 0.1 µM (SF-295 [1]) of 85% and a growth at 0.1 µM (SK-MEL-28 [2]) of 95%. For the same compound, the growth at 0.001 µM (MCF7 [3]) was 96%, the growth at 0.1 µM (RXF 393 [4]) was 94% and the growth at 0.1 µM (MCF7 [5]) was 86%. The growth at 1 µM (SR [6]) was 18%, the growth at 1 µM (NCI-H226 [7]) was 34% and the growth at 0.001 µM (SR [8]) was 96%. It also gave a growth at 1 µM (HCC 2998 [9]) of 2%, a growth at 1 µM (SK-MEL-28 [10]) of 44% and a growth at 1 µM (SK-MEL-5) of -37%. The growth at 0.01 µM (NCI-H226 [11]) was 93%, the growth at 0.01 µM (MDA-MB-435) was 91% and the GI50 (SR [12]) was 2.87 µM. For the same compound, the LC50 (concentration killing 50% of cells) (SR [12]) was over 100 µM, the TGI (SR [12]) was over 100 µM and the GI50 (NCI-H226 [13]) was 5.47 µM. It also gave a TGI (NCI-H226 [13]) of over 100 µM, a CC50 (NCI-H226 [13]) of over 100 µM and a GI50 (HCC 2998 [14]) of 3.41 µM. The TGI (HCC 2998 [14]) was over 100 µM, the CC50 (HCC 2998 [14]) was over 100 µM and the GI50 (SK-MEL-28 [15]) was 7.66 µM. For the same compound, the TGI (SK-MEL-28 [15]) was over 100 µM, the CC50 (SK-MEL-28 [15]) was over 100 µM and the growth at 0.01 µM (DU-145) was 100%. It also gave a growth at 0.1 µM (SR [16]) of 77%, a GI50 (MCF7 [17]) of 3.25 µM and an LC50 (MCF7 [17]) of over 100 µM. For the same compound, the TGI (MCF7 [17]) was over 100 µM, the growth at 10 µM (CCRF-CEM) was 53.7% and the growth at 10 µM [18] was 67.6%. The growth at 1 µM (CAKI-1) was 29%, the growth at 10 µM (HOP-92) was 23.5% and the growth at 10 µM (KM12) was 80.2%. It also gave a growth at 10 µM [19] of -1%, a growth at 10 µM (NCI-H226 [20]) of 35% and a growth at 10 µM (HCC 2998 [21]) of 5%. It also gave a growth at 10 µM (SF-295 [22]) of 35%, a growth at 10 µM (786-0) of 20% and a growth at 10 µM (RXF 393 [23]) of -27%. It also gave a growth at 10 µM (UO-31) of 15%, a growth at 10 µM (PC-3) of 27% and a growth at 10 µM (MCF7 [24]) of 17%.
